What was measured:
Format in all cases: functional
Acinetobacter johnsonii [1] = experiment: Antibacterial activity against Acinetobacter johnsonii ATCC 17909 at 25 mg/ml after 24 hrs by agar diffusion test; details: ATCC 17909, 24 h, read-out: DIZ
Method in brief: (§1)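 Agar diffusion: wells in agar filled with […] DMSO solution of compound at various concentrations; diameter of clear zone around application point measured. Bacteria grown 24 h at 37 °C on nutrient agar. Compounds first screened at 50 mg/ml; those active then tested at lower concentrations. Bracketed value = lowest concentration (mg/ml) giving zone >11 mm, reported only if activity retained at ≤1.25 mg/ml.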

Priestia megaterium [2] = experiment: Antibacterial activity against Bacillus megaterium NRRL 1353895 at 1 mg/ml after 24 hrs by agar diffusion test; details: NRRL 1353895, 24 h, read-out: DIZ; method in brief: as §1
Micrococcus luteus [3] = experiment: Antibacterial activity against Sarcina lutea ATCC 9341 at 5 mg/ml after 24 hrs by agar diffusion test; details: ATCC 9341, 24 h, read-out: DIZ
Method in brief: (§2)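 Agar diffusion: bacteria grown 24 h at 37 °C on nutrient agar. Wells in the agar are filled with […] of compound solution in DMSO at various concentrations. The diameter of the clear zone around the application point is measured. Bracketed values give the lowest concentration (mg/ml) that produces a zone >11 mm. A first screen is run at 50 mg/ml.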

Micrococcus luteus [4] = experiment: Antibacterial activity against Sarcina lutea ATCC 9341 at 25 mg/ml after 24 hrs by agar diffusion test; details: ATCC 9341, 24 h, read-out: DIZ; method in brief: as §2
Micrococcus luteus [5] = experiment: Antibacterial activity against Micrococcus luteus ATCC 9631 at 25 mg/ml after 24 hrs by agar diffusion test; details: ATCC 9631, 24 h, read-out: DIZ; method in brief: as §1
Bacillus [6] = experiment: Antibacterial activity against Bacillus idosus B 241 at 5 mg/ml after 24 hrs by agar diffusion test; details: B 241, 24 h, read-out: DIZ; method in brief: as §1
Bacillus mycoides [7] = experiment: Antibacterial activity against Bacillus mycoides DSMZ 274 at 5 mg/ml after 24 hrs by agar diffusion test; details: DSMZ 274, 24 h, read-out: DIZ; method in brief: as §1
Priestia megaterium [8] = experiment: Antibacterial activity against Bacillus megaterium NRRL 1353895 at 5 mg/ml after 24 hrs by agar diffusion test; details: NRRL 1353895, 24 h, read-out: DIZ; method in brief: as §1
Bacillus cereus [9] = experiment: Antibacterial activity against Bacillus cereus ATCC 11778 at 25 mg/ml after 24 hrs by agar diffusion test; details: ATCC 11778, 24 h, read-out: DIZ; method in brief: as §1
Bacillus subtilis [10] = experiment: Antibacterial activity against Bacillus subtilis ATCC 6633 at 25 mg/ml after 24 hrs by agar diffusion test; details: ATCC 6633, 24 h, read-out: DIZ; method in brief: as §1
Staphylococcus aureus [11] = experiment: Antibacterial activity against Staphylococcus aureus NRRL B 313 at 5 mg/ml after 24 hrs by agar diffusion test; details: NRRL B 313, 24 h, read-out: DIZ; method in brief: as §2
Staphylococcus aureus [12] = experiment: Antibacterial activity against Staphylococcus aureus NRRL B 313 at 25 mg/ml after 24 hrs by agar diffusion test; details: NRRL B 313, 24 h, read-out: DIZ; method in brief: as §2
Micrococcus luteus [13] = experiment: Antibacterial activity against Sarcina lutea ATCC 9341 at 1 mg/ml after 24 hrs by agar diffusion test; details: ATCC 9341, 24 h, read-out: DIZ; method in brief: as §1
Bacillus subtilis [14] = experiment: Antibacterial activity against Bacillus subtilis ATCC 6633 at 5 mg/ml after 24 hrs by agar diffusion test; details: ATCC 6633, 24 h, read-out: DIZ
Method in brief: (§3)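 Agar diffusion: bacteria grown 24 h at 37 °C on nutrient agar; wells cut in the seeded agar are filled with compound solution in DMSO. Read-out is the diameter of the clear zone around the application point.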

Bacillus [15] = experiment: Antibacterial activity against Bacillus idosus B 241 at 25 mg/ml after 24 hrs by agar diffusion test; details: B 241, 24 h, read-out: DIZ; method in brief: as §1
Staphylococcus aureus [16] = experiment: Antibacterial activity against Staphylococcus aureus NRRL B 313 at 1 mg/ml after 24 hrs by agar diffusion test; details: NRRL B 313, 24 h, read-out: DIZ; method in brief: as §3
Micrococcus luteus [17] = experiment: Antibacterial activity against Micrococcus luteus ATCC 9631 at 1 mg/ml after 24 hrs by agar diffusion test; details: ATCC 9631, 24 h, read-out: DIZ; method in brief: as §1
Bacillus cereus [18] = experiment: Antibacterial activity against Bacillus cereus ATCC 11778 at 5 mg/ml after 24 hrs by agar diffusion test; details: ATCC 11778, 24 h, read-out: DIZ; method in brief: as §1
Bacillus mycoides [19] = experiment: Antibacterial activity against Bacillus mycoides DSMZ 274 at 25 mg/ml after 24 hrs by agar diffusion test; details: DSMZ 274, 24 h, read-out: DIZ; method in brief: as §1
Acinetobacter johnsonii [20] = experiment: Antibacterial activity against Acinetobacter johnsonii ATCC 17909 at 5 mg/ml after 24 hrs by agar diffusion test; details: ATCC 17909, 24 h, read-out: DIZ; method in brief: as §1
Bacillus subtilis [21] = experiment: Antibacterial activity against Bacillus subtilis ATCC 6633 at 1 mg/ml after 24 hrs by agar diffusion test; details: ATCC 6633, 24 h, read-out: DIZ; method in brief: as §1
Escherichia coli [22] = experiment: Antibacterial activity against Escherichia coli ATCC 8739 at 5 mg/ml after 24 hrs by agar diffusion test; details: ATCC 8739, 24 h, read-out: DIZ; method in brief: as §1
Acinetobacter johnsonii [23] = experiment: Antibacterial activity against Acinetobacter johnsonii ATCC 17909 at 1 mg/ml after 24 hrs by agar diffusion test; details: ATCC 17909, 24 h, read-out: DIZ; method in brief: as §1
Escherichia coli [24] = experiment: Antibacterial activity against Escherichia coli ATCC 8739 at 25 mg/ml after 24 hrs by agar diffusion test; details: ATCC 8739, 24 h, read-out: DIZ; method in brief: as §1
Bacillus cereus [25] = experiment: Antibacterial activity against Bacillus cereus ATCC 11778 at 1 mg/ml after 24 hrs by agar diffusion test; details: ATCC 11778, 24 h, read-out: DIZ; method in brief: as §1
Escherichia coli [26] = experiment: Antibacterial activity against Escherichia coli ATCC 8739 at 1 mg/ml after 24 hrs by agar diffusion test; details: ATCC 8739, 24 h, read-out: DIZ; method in brief: as §1
Priestia megaterium [27] = experiment: Antibacterial activity against Bacillus megaterium NRRL 1353895 at 25 mg/ml after 24 hrs by agar diffusion test; details: NRRL 1353895, 24 h, read-out: DIZ; method in brief: as §1
Micrococcus luteus [28] = experiment: Antibacterial activity against Micrococcus luteus ATCC 9631 at 5 mg/ml after 24 hrs by agar diffusion test; details: ATCC 9631, 24 h, read-out: DIZ; method in brief: as §1
Bacillus [29] = experiment: Antibacterial activity against Bacillus idosus B 241 at 1 mg/ml after 24 hrs by agar diffusion test; details: B 241, 24 h, read-out: DIZ; method in brief: as §1
Bacillus mycoides [30] = experiment: Antibacterial activity against Bacillus mycoides DSMZ 274 at 1 mg/ml after 24 hrs by agar diffusion test; details: DSMZ 274, 24 h, read-out: DIZ; method in brief: as §1

CN[C@@H]1[C@H](O[C@H]2[C@H](O[C@H]3[C@H](O)[C@@H](O)[C@H](N=C(N)N)[C@@H](O)[C@@H]3N=C(N)N)O[C@@H](C)[C@]2(O)C=O)O[C@@H](CO)[C@H](O)[C@H]1O [STREPTOMYCIN]
zone of inhibition at 25000 µg/mL (Acinetobacter johnsonii [1]): 30 mm
zone of inhibition at 1000 µg/mL (Priestia megaterium [2]): 20 mm
zone of inhibition at 5000 µg/mL (Micrococcus luteus [3]): 22 mm
zone of inhibition at 25000 µg/mL (Micrococcus luteus [4]): 27 mm
zone of inhibition at 25000 µg/mL (Micrococcus luteus [5]): 30 mm
zone of inhibition at 5000 µg/mL (Bacillus [6]): 27 mm
zone of inhibition at 5000 µg/mL (Bacillus mycoides [7]): 30 mm
zone of inhibition at 5000 µg/mL (Priestia megaterium [8]): 25 mm
zone of inhibition at 25000 µg/mL (Bacillus cereus [9]): 30 mm
zone of inhibition at 25000 µg/mL (Bacillus subtilis [10]): 35 mm
zone of inhibition at 5000 µg/mL (Staphylococcus aureus [11]): 26 mm
zone of inhibition at 25000 µg/mL (Staphylococcus aureus [12]): 32 mm
zone of inhibition at 1000 µg/mL (Micrococcus luteus [13]): 19 mm
zone of inhibition at 5000 µg/mL (Bacillus subtilis [14]): 30 mm
zone of inhibition at 25000 µg/mL (Bacillus [15]): 30 mm
zone of inhibition at 1000 µg/mL (Staphylococcus aureus [16]): 20 mm
zone of inhibition at 1000 µg/mL (Micrococcus luteus [17]): 20 mm
zone of inhibition at 5000 µg/mL (Bacillus cereus [18]): 28 mm
zone of inhibition at 25000 µg/mL (Bacillus mycoides [19]): 35 mm
zone of inhibition at 5000 µg/mL (Acinetobacter johnsonii [20]): 24 mm
zone of inhibition at 1000 µg/mL (Bacillus subtilis [21]): 25 mm
zone of inhibition at 5000 µg/mL (Escherichia coli [22]): 26 mm
zone of inhibition at 1000 µg/mL (Acinetobacter johnsonii [23]): 20 mm
zone of inhibition at 25000 µg/mL (Escherichia coli [24]): 35 mm
zone of inhibition at 1000 µg/mL (Bacillus cereus [25]): 23 mm
zone of inhibition at 1000 µg/mL (Escherichia coli [26]): 23 mm
zone of inhibition at 25000 µg/mL (Priestia megaterium [27]): 30 mm
zone of inhibition at 5000 µg/mL (Micrococcus luteus [28]): 25 mm
zone of inhibition at 1000 µg/mL (Bacillus [29]): 21 mm
zone of inhibition at 1000 µg/mL (Bacillus mycoides [30]): 25 mm

Reference: ChEMBL document CHEMBL1932986, “Synthesis and in vitro antimycobacterial activity of compounds derived from (R)- and (S)-2-amino-1-butanol - The crucial role of the configuration” (Eur J Med Chem, 2012)
